Measurements collected from several papers.
Lines come from different studies, so protocols differ.
Observed: enzyme activity
Mode: inhibitor
CHEK2: Serine/threonine-protein kinase Chk2 (CHEK2, Homo sapiens, UniProt O96017)

target	assay	setting	remaining activity [%]	SMILES
CHEK2		10 µM	88	FC(F)c1nc2ccccc2n1-c1nc(N2CCOCC2)nc(N2CCOCC2)n1
CHEK2		5 µM	97.8	O=C(Nc1cnn(-c2csc(C(=O)NC3COC3)c2)c1)Nc1ccccc1Cl
Serine/threonine-protein kinase Chk2 (CHEK2, Homo sapiens, UniProt O96017, R145W)		10 µM	102	Cc1ccc(NC(=O)c2ccc(C)c(C(F)(F)F)c2)cc1C#Cc1nn(C2CCC(O)CC2)c2ncnc(N)c12 (stereo not drawn)
CHEK2		10 µM	13	CCCOc1ccc(OC)c(F)c1C(=O)c1ccc(C(=O)N[C@@H]2CNC[C@H]2NC(=O)c2ccc3[nH]ncc3c2)cc1
CHEK2		10 µM	61	Nc1nc(NC2CCCCC2)sc1C(=O)c1ccccc1
CHEK2		23.5 nM	98	Cc1ccc(C(=O)Nc2ccc(CN3CCN(C)CC3)c(C(F)(F)F)c2)cc1C#Cc1cnc2cccnn12
CHEK2		10 µM	30	Nc1nc(Nc2ccccc2)sc1C(=O)c1c(F)cccc1F
CHEK2	radiometric	1 µM	75	Cc1cnc(NC2CCOCC2)nc1-n1cnc(C(=O)NC(CN)c2cc(F)cc(Cl)c2)c1 (stereo not drawn)
CHEK2		1 µM	97.4	CC(C)(O)[C@H]1CC[C@H](Nc2ccc3ncc(-c4cccc(C(F)(F)F)c4)n3n2)CC1
CHEK2		10 µM	80	Cn1c(=O)n(-c2ccc(C(C)(C)C#N)cc2)c2c3cc(-c4cnc5ccccc5c4)ccc3ncc21
CHEK2	radiometric	1 µM	72	CC(C)(C)c1nc2c(s1)c1nc(N)ncc1c1ccc(NS(=O)(=O)c3c(F)cccc3F)c(F)c12
CHEK2	radiometric	10 µM	31	COc1cc(Nc2cnc(C#N)c(O[C@H](C)CN(C)C)n2)ncc1-c1cnn(C)c1
